Sampled rows, rich in hits. Any-hit rate of the full collection: about 2.1%.
MT stabilizer: microtubule stabilizers in HeLa cells. HeLa tubulin immunostaining HCS, 24 h; share of cells brighter than vehicle mean+2SD. 200,000 compounds, 0.83% hits. % tubulin-high responders, % at 10 µM;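 active means plate Z-score above 3 for both tubulin-high and condensed-nucleus cell shares, with cell loss under 80%, at 10 µM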;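 further: anti alpha tubulin signal scored within the nucleus-defined area of each cell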
KLF5 inhibitor: suppresses KLF5 promoter-driven expression; 290,000 compounds, 0.23% hits; DLD-1 KLF5 promoter-luciferase reporter, luminescence; inhibition, % at 5 µM; AID 1700;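 active means inhibition above a per-plate limit of that plate's mean compound inhibition plus 3 SD, cut at about 60% in these data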;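 further: 0% = DMSO wells and 100% = LY294002 at 200 µM; higher means less KLF5 promoter-driven luciferase light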
BaF3 parental: reduces parental Ba/F3 cell viability, JAK2V617F counter-screen. 220,000 compounds, 1.1% hits. AID 1486. inhibition, % at 5.6 µM. CellTiter-Glo ATP luminescence;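 active means inhibition above a per-campaign cutoff, the mean inhibition of all tested compounds plus 3 SD, cut at about 27% in these data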;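 further: 0% = DMSO wells and 100% = JAK Inhibitor I control wells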
bCat nuc transl: modulators of beta-catenin nuclear translocation. HeLa beta-catenin nuclear translocation, immunofluorescence imaging. nuclear translocation activity, % at 5 µM. 190,000 compounds, 0.3% hits. AID 1665;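 active means nuclear translocation activity above 50% at 5 µM, with a well cell count of 50 or more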;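 further: per-cell ratio of nuclear to cytoplasmic median beta-catenin stain intensity; plate controls were DMSO negative control for no effect and GSK-3 inhibitor IX positive control for full effect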
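assay system = human HeLa cells, endogenous beta-catenin | times = compound treatment 24 h, 37°C, 5% CO2 | detection = Anti-beta-catenin immunofluorescence on PFA-fixed, Triton-permeabilized cells, DAPI nuclei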
Ba/F3 V617F tox: loss of viability in JAK2V617F-driven Ba/F3 cells; Ba/F3 EpoR-JAK2V617F viability, ATP luminescence; inhibition, % at 5.6 µM; 220,000 compounds, 1.1% hits;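 active means inhibition above the campaign mean plus 3 SD over all tested compounds, cut at about 24% in these data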;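 further: cytokine-independent growth of Ba/F3 cells driven by EpoR plus mutant JAK2; 0% = DMSO-treated cells and 100% = JAK inhibitor I control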
IEC-6 cytotox: kills IEC-6 intestinal cells in KLF5 counter-screen; AID 1825; inhibition, % at 5 µM; 290,000 compounds, 0.78% hits; IEC-6 cytotoxicity, luminescence viability; in the data active means inhibition above about 22%;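 further: 0% = plate median of test compound wells and 100% = cytotoxic reference compound wells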
Active calls of the source: *.

Screening Cc1oc(-c2ccc(Cl)cc2)nc1CN1CCC(C(=O)NCCCN2CCOCC2)CC1 returned MT stabilizer 1.6, KLF5 inhibitor -12.2, BaF3 parental 6.8, bCat nuc transl -2.1, Ba/F3 V617F tox 0.8 and IEC-6 cytotox 7.8.
`CC(C)c1nnc(NC(=O)C2CCCN2C(=O)Nc2ccc(F)cc2)s1` (configuration not stated) gave KLF5 inhibitor -23.8 and IEC-6 cytotox -3.4.
`COc1ccc(CCn2c(C3CCCCC3)nc3c(c(=O)c4ccccc4n3C)c2=O)cc1` gave KLF5 inhibitor 18.4, BaF3 parental 4.3, bCat nuc transl 50.7*, Ba/F3 V617F tox 0.4 and IEC-6 cytotox 4.1.
For COc1ccccc1NC(=O)c1oc2ccccc2c1NC(=O)c1cc(OC)c(OC)c(OC)c1 the results were MT stabilizer 36.4*, KLF5 inhibitor -0.3, BaF3 parental 6.0, Ba/F3 V617F tox 1.3 and IEC-6 cytotox -1.4.
`CSc1nc(C)c2c(n1)N(c1ccc(F)cc1)CC2` gave MT stabilizer 0.4, KLF5 inhibitor -3.9, BaF3 parental 15.6, bCat nuc transl -0.9, Ba/F3 V617F tox -2.4 and IEC-6 cytotox -0.6.
`CC[n+]1c(/C=C/N(C)c2ccccc2)oc2ccc(Cl)cc21` gave MT stabilizer 5.3, KLF5 inhibitor 5.6, BaF3 parental 59.0*, bCat nuc transl 1.8, Ba/F3 V617F tox 54.1* and IEC-6 cytotox 0.0.
For COc1ccc(-c2nc(-c3cccc(C)c3)nc(N3CCN(C)CC3)c2C#N)cc1 the results were MT stabilizer 39.2*, KLF5 inhibitor 8.5, BaF3 parental 2.2, bCat nuc transl 21.2, Ba/F3 V617F tox 3.6 and IEC-6 cytotox 1.9.
CN(C)S(=O)(=O)c1ccc(NC(=O)COc2ncnc3sccc23)cc1 was read as MT stabilizer 3.7, KLF5 inhibitor -34.6, BaF3 parental 6.1, bCat nuc transl -1.9, Ba/F3 V617F tox 1.5 and IEC-6 cytotox -5.4.
CC1=CC(=O)c2ccccc2C1=O was read as MT stabilizer 2.5, KLF5 inhibitor 1.5, BaF3 parental 5.5, bCat nuc transl 3.7, Ba/F3 V617F tox 3.6 and IEC-6 cytotox 5.4.
`Cc1ccnc(NC(=S)NC(=O)/C=C/c2ccco2)c1` gave MT stabilizer 21.0*, KLF5 inhibitor -106.0, BaF3 parental 3.0, bCat nuc transl -1.5, Ba/F3 V617F tox 0.7 and IEC-6 cytotox 9.4.
Screening COc1ccc(C(=O)C[n+]2ccc(N(C)C)cc2)cc1 returned KLF5 inhibitor -20.3, BaF3 parental 59.2*, bCat nuc transl -0.4, Ba/F3 V617F tox 66.7* and IEC-6 cytotox -7.5.
CC(C)C/C(O)=C/c1nc2cc(Cl)ccc2oc1=O was read as MT stabilizer 5.6, KLF5 inhibitor 3.8, BaF3 parental 3.4, bCat nuc transl 0.5, Ba/F3 V617F tox 7.3 and IEC-6 cytotox 0.9.
Screening CC[n+]1c(/C=C2\C=C(C)CC(C)C2)sc2ccccc21 (configuration not stated) returned MT stabilizer 1.5, KLF5 inhibitor -19.0, BaF3 parental 62.7*, bCat nuc transl 5.9, Ba/F3 V617F tox 62.7* and IEC-6 cytotox -1.3.
COc1cc(OC)cc(C(=O)N2CCN(C(=O)c3cccnc3)CC2)c1 was read as KLF5 inhibitor -11.6 and IEC-6 cytotox -3.9.
`OC(c1cc(-c2ccc(C(F)(F)F)cc2)nc(C(F)(F)F)c1)C1CCCCN1` (configuration not stated) gave KLF5 inhibitor -1.7, BaF3 parental 52.8*, bCat nuc transl 33.5, Ba/F3 V617F tox 96.0* and IEC-6 cytotox 40.0*.
For CCN1/C(=C/c2ccc3cc(C)ccc3[n+]2C)Sc2ccc3sccc3c21 the results were MT stabilizer 77.4*, KLF5 inhibitor -12.4, BaF3 parental 62.4*, Ba/F3 V617F tox 77.9* and IEC-6 cytotox 15.8.
CCOC(=O)CS(=O)(=O)c1nc(-c2ccccc2)cc(C(F)(F)F)n1 was read as MT stabilizer 5.4, KLF5 inhibitor 7.8, BaF3 parental 10.3, bCat nuc transl 3.5, Ba/F3 V617F tox 78.6* and IEC-6 cytotox 27.8*.
Cc1oc2c(O)c(O)ccc2c(=O)c1-c1ccccc1 was read as bCat nuc transl -0.7.
`O=C(CCl)Nc1ccc(-c2ccccc2)cc1` gave MT stabilizer 3.0, KLF5 inhibitor -31.2, BaF3 parental 3.3, bCat nuc transl 2.2, Ba/F3 V617F tox 18.9 and IEC-6 cytotox -5.2.
`CN(C)c1ccc(/C=N\NC(=O)c2ccc(Cn3cc(Cl)cn3)cc2)cc1` gave MT stabilizer 29.5*, KLF5 inhibitor 14.0, BaF3 parental 1.0, bCat nuc transl -3.1, Ba/F3 V617F tox -3.4 and IEC-6 cytotox -1.9.
`CCCCCNC1=CC(=O)CC(c2ccccc2)C1` (configuration not stated) gave MT stabilizer 46.7*, KLF5 inhibitor -37.9, BaF3 parental 4.5, Ba/F3 V617F tox 0.1 and IEC-6 cytotox 2.6.
CC(=O)O[C@@]12CO[C@@H]1C[C@H](O)[C@@]1(C)C(=O)[C@H](O)C3=C(C)[C@@H](OC(=O)[C@H](O)[C@@H](NC(=O)OC(C)(C)C)c4ccccc4)C[C@](O)([C@@H](OC(=O)c4ccccc4)[C@H]21)C3(C)C was read as KLF5 inhibitor 67.7*, BaF3 parental 61.9*, bCat nuc transl 76.8*, Ba/F3 V617F tox 73.4* and IEC-6 cytotox 86.9*.
Screening CCOc1ccccc1NC(=O)c1cc(C(=O)c2cc(Br)ccc2O)coc1=N returned MT stabilizer 11.8*, KLF5 inhibitor 5.6, BaF3 parental 7.4, Ba/F3 V617F tox 3.0 and IEC-6 cytotox 3.9.
CCOC(=O)c1c(NC(=O)c2ccco2)sc2c1CCCC2 was read as MT stabilizer 2.2, KLF5 inhibitor -40.1, BaF3 parental 3.0, bCat nuc transl -1.8, Ba/F3 V617F tox 0.1 and IEC-6 cytotox 8.3.
`O=C(Nc1nc2c(Br)cccc2s1)C1CC1` gave KLF5 inhibitor -11.9 and IEC-6 cytotox -6.8.
O=C1c2cccc3c([N+](=O)[O-])ccc(c23)C(=O)N1c1nccs1 was read as MT stabilizer 2.7, KLF5 inhibitor -16.1, BaF3 parental 31.5*, bCat nuc transl 9.2, Ba/F3 V617F tox 38.6* and IEC-6 cytotox 7.6.
COc1cccc(NC(=O)C(NCCc2ccc(S(N)(=O)=O)cc2)c2ccccc2)c1 (configuration not stated) was read as KLF5 inhibitor -21.1 and IEC-6 cytotox 4.7.
`CCC(=O)N/C(N)=N/c1nc(C)c2cc(OC)ccc2n1` gave MT stabilizer 2.2, KLF5 inhibitor -34.9, BaF3 parental 27.4*, Ba/F3 V617F tox 23.1 and IEC-6 cytotox 2.7.
CCOC(=O)C1(Cc2ccc(OC)cc2)CCN(C(=O)c2cncs2)CC1 was read as MT stabilizer 1.6, KLF5 inhibitor -0.2, BaF3 parental -1.9, bCat nuc transl 1.2, Ba/F3 V617F tox 0.2 and IEC-6 cytotox -0.4.

From PubChem BioAssay
